Source: ChEMBL document CHEMBL1240526, “Development of a new epidermal growth factor receptor positron emission tomography imaging agent based on the 3-cyanoquinoline core: synthesis and biological evaluation” (Bioorg Med Chem, 2010)
Blank lines part the entries; values can stand above or below the molecule they belong to.

Tests used:
Bone = assay: Biodistribution in human A431 cell xenografted nu/nu BALB/c mouse bone at 3.7 MBq after 60 mins; format: ADME, organism-based, Bone element, A-431; details: in vivo, 1 h
Lung = assay: Biodistribution in human A431 cell xenografted nu/nu BALB/c mouse lung at 3.7 MBq after 60 mins; format: ADME, organism-based, A-431; details: in vivo, 1 h
[1] = Metabolic stability in mouse liver assessed as compound remaining at 3.7 MBq after 2 mins; format: ADME, tissue-based; details: read-out: Stability
Method in brief: (§1)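 Non-tumor-bearing mice received 3.7 MBq of the ¹⁸F tracer iv. Plasma and liver were collected at 2, 30 and 60 min and snap-frozen. Samples were extracted in ice-cold MeOH (liver homogenized), centrifuged at 4 °C, then dried, filtered and run on radio-HPLC. Parent fraction = parent peak over total chromatogram radioactivity; plasma extraction efficiency 83.5%. Mean of three studies per time point.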

Jejunum [2] = assay: Biodistribution in human A431 cell xenografted nu/nu BALB/c mouse full jejunum at 3.7 MBq after 60 mins; format: ADME, organism-based, A-431; details: in vivo, 1 h
Spleen = assay: Biodistribution in human A431 cell xenografted nu/nu BALB/c mouse spleen at 3.7 MBq after 60 mins; format: ADME, organism-based, A-431; details: in vivo, 1 h
[3] = Metabolic stability in mouse plasma assessed as compound remaining at 3.7 MBq after 2 mins; format: ADME, cell-free; details: read-out: Stability; method in brief: as §1
[4] = Biodistribution in human A431 cell xenografted nu/nu BALB/c mouse tumor at 3.7 MBq after 60 mins; format: ADME, organism-based, Neoplasm, A-431; details: in vivo, 1 h
Heart = assay: Biodistribution in human A431 cell xenografted nu/nu BALB/c mouse heart at 3.7 MBq after 60 mins; format: ADME, organism-based, A-431; details: in vivo, 1 h
Colon [5] = assay: Biodistribution in human A431 cell xenografted nu/nu BALB/c mouse empty colon at 3.7 MBq after 60 mins; format: ADME, organism-based, A-431; details: in vivo, 1 h
[6] = Metabolic stability in mouse plasma assessed as compound remaining at 3.7 MBq after 60 mins; format: ADME, cell-free; details: read-out: Stability; method in brief: as §1
Duodenum [7] = assay: Biodistribution in human A431 cell xenografted nu/nu BALB/c mouse empty duodenum at 3.7 MBq after 60 mins; format: ADME, organism-based, A-431; details: in vivo, 1 h
[8] = Biodistribution in human A431 cell xenografted nu/nu BALB/c mouse urine at 3.7 MBq after 60 mins; format: ADME, organism-based, A-431; details: in vivo, 1 h
[9] = Biodistribution in human A431 cell xenografted nu/nu BALB/c mouse empty caecum at 3.7 MBq after 60 mins; format: ADME, organism-based, A-431; details: in vivo, 1 h
Duodenum [10] = assay: Biodistribution in human A431 cell xenografted nu/nu BALB/c mouse full duodenum at 3.7 MBq after 60 mins; format: ADME, organism-based, A-431; details: in vivo, 1 h
[11] = Biodistribution in human A431 cell xenografted nu/nu BALB/c mouse gallbladder at 3.7 MBq after 60 mins; format: ADME, organism-based, Gall bladder, A-431; details: in vivo, 1 h
[12] = Biodistribution in human A431 cell xenografted nu/nu BALB/c mouse plasma at 3.7 MBq after 60 mins; format: ADME, organism-based, A-431; details: in vivo, 1 h
Kidney = assay: Biodistribution in human A431 cell xenografted nu/nu BALB/c mouse kidney at 3.7 MBq after 60 mins; format: ADME, organism-based, A-431; details: in vivo, 1 h
[13] = Metabolic stability in mouse plasma assessed as compound remaining at 3.7 MBq after 30 mins; format: ADME, cell-free; details: read-out: Stability; method in brief: as §1
Jejunum [14] = assay: Biodistribution in human A431 cell xenografted nu/nu BALB/c mouse empty jejunum at 3.7 MBq after 60 mins; format: ADME, organism-based, A-431; details: in vivo, 1 h
[15] = Biodistribution in human A431 cell xenografted nu/nu BALB/c mouse liver at 3.7 MBq after 60 mins; format: ADME, organism-based, A-431; details: in vivo, 1 h
[16] = Metabolic stability in mouse liver assessed as compound remaining at 3.7 MBq after 30 mins; format: ADME, tissue-based; details: read-out: Stability; method in brief: as §1
[17] = Biodistribution in human A431 cell xenografted nu/nu BALB/c mouse full caecum at 3.7 MBq after 60 mins; format: ADME, organism-based, A-431; details: in vivo, 1 h
Blood = assay: Biodistribution in human A431 cell xenografted nu/nu BALB/c mouse blood at 3.7 MBq after 60 mins; format: ADME, organism-based, A-431; details: in vivo, 1 h
Muscle tissue = assay: Biodistribution in human A431 cell xenografted nu/nu BALB/c mouse muscle at 3.7 MBq after 60 mins; format: ADME, organism-based, A-431; details: in vivo, 1 h
Brain = assay: Biodistribution in human A431 cell xenografted nu/nu BALB/c mouse brain at 3.7 MBq after 60 mins; format: ADME, organism-based, A-431; details: in vivo, 1 h
Colon [18] = assay: Biodistribution in human A431 cell xenografted nu/nu BALB/c mouse full colon at 3.7 MBq after 60 mins; format: ADME, organism-based, A-431; details: in vivo, 1 h
Stomach [19] = assay: Biodistribution in human A431 cell xenografted nu/nu BALB/c mouse empty stomach at 3.7 MBq after 60 mins; format: ADME, organism-based, A-431; details: in vivo, 1 h
Stomach [20] = assay: Biodistribution in human A431 cell xenografted nu/nu BALB/c mouse full stomach at 3.7 MBq after 60 mins; format: ADME, organism-based, A-431; details: in vivo, 1 h
[21] = Metabolic stability in mouse liver assessed as compound remaining at 3.7 MBq after 60 mins; format: ADME, tissue-based; details: read-out: Stability; method in brief: as §1
[22] = biological target: Epidermal growth factor receptor (Homo sapiens, UniProt P00533); assay: Inhibition of EGFR autophosphorylation in human A431 cells; format: cell-based, A-431
Chain of Epidermal growth factor receptor (P00533 whole entry): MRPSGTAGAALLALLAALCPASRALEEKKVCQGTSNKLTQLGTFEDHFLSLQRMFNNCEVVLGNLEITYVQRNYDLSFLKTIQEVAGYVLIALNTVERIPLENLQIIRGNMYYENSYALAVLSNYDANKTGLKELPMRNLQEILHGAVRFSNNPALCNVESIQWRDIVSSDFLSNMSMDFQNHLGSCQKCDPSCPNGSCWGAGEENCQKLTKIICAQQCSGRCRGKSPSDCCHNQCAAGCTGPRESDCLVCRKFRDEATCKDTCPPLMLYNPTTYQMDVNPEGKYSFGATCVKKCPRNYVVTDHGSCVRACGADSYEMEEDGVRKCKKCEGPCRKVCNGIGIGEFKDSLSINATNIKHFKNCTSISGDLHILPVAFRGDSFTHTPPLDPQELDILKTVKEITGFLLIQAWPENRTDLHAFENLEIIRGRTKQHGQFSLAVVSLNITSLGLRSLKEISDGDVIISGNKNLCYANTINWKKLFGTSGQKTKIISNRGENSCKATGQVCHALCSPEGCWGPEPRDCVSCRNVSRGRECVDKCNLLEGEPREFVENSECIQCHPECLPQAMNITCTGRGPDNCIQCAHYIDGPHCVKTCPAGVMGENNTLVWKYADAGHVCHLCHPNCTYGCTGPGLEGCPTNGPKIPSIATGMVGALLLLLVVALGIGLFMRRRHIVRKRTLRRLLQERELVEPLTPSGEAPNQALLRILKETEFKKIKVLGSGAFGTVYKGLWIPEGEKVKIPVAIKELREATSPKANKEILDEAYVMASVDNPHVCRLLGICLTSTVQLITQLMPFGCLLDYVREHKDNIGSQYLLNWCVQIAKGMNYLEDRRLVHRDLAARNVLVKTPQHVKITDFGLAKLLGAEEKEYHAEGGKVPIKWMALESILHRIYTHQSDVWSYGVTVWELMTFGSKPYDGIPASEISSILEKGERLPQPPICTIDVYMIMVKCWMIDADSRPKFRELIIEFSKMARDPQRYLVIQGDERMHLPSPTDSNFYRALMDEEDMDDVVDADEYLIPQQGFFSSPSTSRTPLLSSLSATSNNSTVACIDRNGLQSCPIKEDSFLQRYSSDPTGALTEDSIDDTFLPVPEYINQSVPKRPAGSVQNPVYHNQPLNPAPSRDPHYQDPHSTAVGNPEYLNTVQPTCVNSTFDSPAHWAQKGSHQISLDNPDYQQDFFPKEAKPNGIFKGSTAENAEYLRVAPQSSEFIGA

Drug uptake (Bone): 0.031 % ID/g | Drug uptake (Lung): 0.138 % ID/g | remaining at 2 min [1]: 95% | Drug uptake (Jejunum [2]): 0.489 % ID/g | Drug uptake (Spleen): 0.211 % ID/g | remaining at 2 min [3]: 98.9% | Drug uptake [4]: 0.082 % ID/g | Drug uptake (Heart): 0.041 % ID/g | Drug uptake (Colon [5]): 0.197 % ID/g | remaining at 1 h [6]: 49.8% | Drug uptake (Duodenum [7]): 1.453 % ID/g | Drug uptake [8]: 0.151 % ID/g | Drug uptake [9]: 0.068 % ID/g | Drug uptake (Duodenum [10]): 1.987 % ID/g | Drug uptake [11]: 8.561 % ID/g | Drug uptake [12]: 0.027 % ID/g | Drug uptake (Kidney): 0.711 % ID/g | remaining at 0.5 h [13]: 62.8% | Drug uptake (Jejunum [14]): 0.344 % ID/g | Drug uptake [15]: 0.392 % ID/g | remaining at 0.5 h [16]: 85.1% | Drug uptake [17]: 0.161 % ID/g | Drug uptake (Blood): 0.022 % ID/g | Drug uptake (Muscle tissue): 0.018 % ID/g | Drug uptake (Brain): 0.006 % ID/g | Drug uptake (Colon [18]): 0.236 % ID/g | Drug uptake (Stomach [19]): 0.215 % ID/g | Drug uptake (Stomach [20]): 1.341 % ID/g | remaining at 1 h [21]: 75.5%
SMILES: CCOc1cc2ncc(C#N)c(Nc3ccc(F)c(Cl)c3)c2cc1NC(=O)/C=C/CNCc1cn(CCF)nn1

IC50 [22]: > 1000 nM
SMILES: Nc1cc2ncnc(Nc3cccc(Br)c3)c2cc1N
